Test results from ChEMBL document CHEMBL1817569, “Synthesis, antifungal activity and QSAR study of 2-arylhydroxynitroindoles” (Eur J Med Chem, 2011).
Values after ≈ are worked out from the molar mass of the structure shown.

Columns and labels:
Venturia inaequalis [1] = experiment: Fungicidal activity against Venturia inaequalis assessed as mycelium growth inhibition at 30 ug/mL after 72 hrs; type: functional; conditions: read-out: GI
Procedure, shortened: (§1)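 Radial mycelial growth test on potato-saccharose agar mixed with compound at a single concentration. Plates are inoculated with inverted 3-mm fungus-coated discs and incubated at 25 °C. Colony diameter (mm) is read at 72 h against medium without sample. Inhibition I = [(DC − DT)/DC] × 100%. Three replicates.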

Rhizoctonia solani [2] = experiment: Fungicidal activity against Rhizoctonia solani assessed as mycelium growth inhibition at 30 ug/mL after 72 hrs; type: functional; conditions: read-out: GI; procedure, shortened: as §1
Fusarium oxysporum [3] = experiment: Fungicidal activity against Fusarium oxysporum assessed as mycelium growth inhibition at 30 ug/mL after 72 hrs; type: functional; conditions: read-out: GI; procedure, shortened: as §1
Fusarium verticillioides [4] = experiment: Fungicidal activity against Fusarium moniliforme assessed as mycelium growth inhibition at 30 ug/mL after 72 hrs; type: functional; conditions: read-out: GI; procedure, shortened: as §1
Bipolaris sorokiniana [5] = experiment: Fungicidal activity against Bipolaris sorokiniana assessed as mycelium growth inhibition at 30 ug/mL after 72 hrs; type: functional; conditions: read-out: GI; procedure, shortened: as §1
Sclerotinia sclerotiorum [6] = experiment: Fungicidal activity against Sclerotinia sclerotiorum assessed as mycelium growth inhibition at 30 ug/mL after 72 hrs; type: functional; conditions: read-out: GI; procedure, shortened: as §1
Venturia inaequalis [7] = experiment: Fungicidal activity against Venturia inaequalis assessed as mycelium growth inhibition after 72 hrs; type: functional, organism-based
Procedure, shortened: (§2)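 EC50 from radial mycelial growth on potato-saccharose agar over a 1–100 concentration range. Inverted 3-mm fungus-coated discs are placed on the agar and incubated at 25 °C. Colony diameter (mm) is measured at 72 h, with plain medium as blank. Percent inhibition = (DC − DT)/DC × 100. Triplicate tests.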

Rhizoctonia solani [8] = experiment: Fungicidal activity against Rhizoctonia solani assessed as mycelium growth inhibition after 72 hrs; type: functional, organism-based; procedure, shortened: as §2
Fusarium oxysporum [9] = experiment: Fungicidal activity against Fusarium oxysporum assessed as mycelium growth inhibition after 72 hrs; type: functional, organism-based; procedure, shortened: as §2
Fusarium verticillioides [10] = experiment: Fungicidal activity against Fusarium moniliforme assessed as mycelium growth inhibition after 72 hrs; type: functional, organism-based; procedure, shortened: as §2
Bipolaris sorokiniana [11] = experiment: Fungicidal activity against Bipolaris sorokiniana assessed as mycelium growth inhibition after 72 hrs; type: functional, organism-based; procedure, shortened: as §2
Sclerotinia sclerotiorum [12] = experiment: Fungicidal activity against Sclerotinia sclerotiorum assessed as mycelium growth inhibition after 72 hrs; type: functional, organism-based; procedure, shortened: as §2

SMILES	inhibition of growth at 30 µg/mL (Venturia inaequalis [1])	inhibition of growth at 30 µg/mL (Rhizoctonia solani [2])	inhibition of growth at 30 µg/mL (Fusarium oxysporum [3])	inhibition of growth at 30 µg/mL (Fusarium verticillioides [4])	inhibition of growth at 30 µg/mL (Bipolaris sorokiniana [5])	inhibition of growth at 30 µg/mL (Sclerotinia sclerotiorum [6])	EC50 (Venturia inaequalis [7])	EC50 (Rhizoctonia solani [8])	EC50 (Fusarium oxysporum [9])	EC50 (Fusarium verticillioides [10])	EC50 (Bipolaris sorokiniana [11])	EC50 (Sclerotinia sclerotiorum [12])
Cc1c(-c2ccccc2)[nH]c2cc([N+](=O)[O-])cc(O)c12	93%	100%	87%	100%	89%	100%	15.4 µg/mL (≈ 57.4 µM)	5.86 µg/mL (≈ 21.8 µM)	18 µg/mL (≈ 67.1 µM)	3.48 µg/mL (≈ 13 µM)	13 µg/mL (≈ 48.5 µM)	8.65 µg/mL (≈ 32.2 µM)
O=[N+]([O-])c1cc(O)c2cc(-c3ccccc3)[nH]c2c1	89%	100%	88%	100%	100%	100%	16.9 µg/mL (≈ 66.5 µM)	11.2 µg/mL (≈ 44.1 µM)	21.5 µg/mL (≈ 84.6 µM)	6.84 µg/mL (≈ 26.9 µM)	26.6 µg/mL (≈ 105 µM)	17.2 µg/mL (≈ 67.7 µM)
O=[N+]([O-])c1cc(O)c2cc(-c3ccccc3Cl)[nH]c2c1	44%	100%	88%	100%	100%	100%						
O=[N+]([O-])c1cc(O)c2cc(-c3ccc(Cl)cc3Cl)[nH]c2c1	26%	36%	25%	54%	22%	29%						
O=[N+]([O-])c1cc(O)c2cc(-c3ccc(O)cc3)[nH]c2c1	20%	38%	27%	39%	18%	19%						
O=[N+]([O-])c1cc(O)c2c(CCn3cncn3)c(-c3ccc(F)cc3)[nH]c2c1	2%	31%	28%	30%	52%	17%						
O=[N+]([O-])c1cc(O)c2cc(-c3ccc(Br)cc3)[nH]c2c1	15%	11%	12%	21%	5%	14%						
O=[N+]([O-])c1cc(O)c2cc(-c3ccc(C(F)(F)F)cc3)[nH]c2c1	53%	82%	71%	84%	74%	70%						
O=[N+]([O-])c1cc(O)c2cc(-c3ccc(F)cc3)[nH]c2c1	60%	96%	58%	73%	35%	48%						
COc1ccccc1-c1cc2c(O)cc([N+](=O)[O-])cc2[nH]1	26%	8%	15%	36%	20%	20%						
Nc1cc([N+](=O)[O-])c2cc(-c3ccccc3)oc2c1	16%	3%	9%	5%	3%	7%						
COc1cc([N+](=O)[O-])cc2[nH]c(-c3ccccc3)c(C)c12	2%	13%	11%	7%	7%	5%						
COc1cc([N+](=O)[O-])cc2c1c(C)c(-c1ccccc1)n2C	12%	4%	8%	8%	12%	0%						
COc1cc([N+](=O)[O-])cc2c1cc(-c1ccccc1)n2C	21%	7%	7%	23%	7%	8%						
Cn1c(-c2ccccc2)cc2c(O)cc([N+](=O)[O-])cc21	46%	77%	56%	51%	77%	23%						
O=[N+]([O-])c1cc(O)c2cc(-c3ccccc3)n(Cc3ccc(Cl)cc3)c2c1	12%	34%	27%	18%	11%	2%						
Cc1c(-c2ccccc2)[nH]c2c([N+](=O)[O-])cc(O)cc12	41%	91%	34%	54%	83%	51%						
Cc1c(-c2ccccc2)[nH]c2c(O)cc([N+](=O)[O-])cc12	48%	89%	63%	71%	95%	94%						
Cc1c(-c2ccccc2)[nH]c2c([N+](=O)[O-])ccc(O)c12	70%	100%	73%	84%	83%	51%						
Cc1c(-c2ccccc2)[nH]c2c(O)ccc([N+](=O)[O-])c12	65%	100%	91%	88%	87%	54%						
CC(C)(C)C(=O)C(Oc1ccc(Cl)cc1)n1cncn1 (centres undefined) [TRIADIMEFON]	42%	66%	60%	79%	71%	47%	20 µg/mL (≈ 68.1 µM)	20.6 µg/mL (≈ 70.1 µM)	3.25 µg/mL (≈ 11.1 µM)	2.41 µg/mL (≈ 8.2 µM)	11 µg/mL (≈ 37.4 µM)	6.18 µg/mL (≈ 21 µM)
